The source made the active and inactive calls.
Tests used:
Rattus norvegicus [1] = assay: Antihyperalgesic activity in orally dosed Sprague-Dawley rat model of complete Freund's adjuvant-induced inflammatory pain model assessed as reduction in mechanical allodynia measured 4 hrs post dose; assay type: functional
Method in brief: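 CFA was injected subcutaneously into the plantar surface of the rat hind paw. Oral dosing at 0.1-10 mg/kg began 5 days post-injection, once mechanical paw withdrawal threshold had fallen. Mechanical allodynia was read as paw withdrawal threshold 4 h after dosing. n=8 rats per group; significance versus vehicle-treated groups at p<0.05.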

[2] = target: T1, Fatty-acid amide hydrolase 1 (Rattus norvegicus) (UniProt P97612); assay: Irreversible inhibition of His-tagged rat FAAH N-terminal transmembrane-deleted truncated form expressed in Escherichia coli assessed as ratio of Kinact to Ki by GDH-coupled FAAH assay
T1 sequence (whole entry): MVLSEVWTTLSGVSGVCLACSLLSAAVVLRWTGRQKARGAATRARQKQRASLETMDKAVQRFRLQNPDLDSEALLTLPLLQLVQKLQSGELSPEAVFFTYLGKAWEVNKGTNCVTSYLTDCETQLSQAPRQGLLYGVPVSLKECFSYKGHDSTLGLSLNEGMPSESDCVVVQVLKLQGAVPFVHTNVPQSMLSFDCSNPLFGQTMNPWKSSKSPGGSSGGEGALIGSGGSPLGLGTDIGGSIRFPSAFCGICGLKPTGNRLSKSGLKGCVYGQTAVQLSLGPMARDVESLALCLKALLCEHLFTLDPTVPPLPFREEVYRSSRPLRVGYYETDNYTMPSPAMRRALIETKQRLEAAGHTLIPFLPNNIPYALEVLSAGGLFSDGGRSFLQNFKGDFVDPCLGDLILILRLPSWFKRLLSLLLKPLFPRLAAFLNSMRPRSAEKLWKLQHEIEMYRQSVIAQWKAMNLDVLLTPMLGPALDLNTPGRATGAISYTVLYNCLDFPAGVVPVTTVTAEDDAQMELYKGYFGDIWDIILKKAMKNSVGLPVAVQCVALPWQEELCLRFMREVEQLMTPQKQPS
Method in brief: (§1)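 Irreversible potency was measured as the second-order rate constant kinact/Ki in an enzyme-coupled FAAH assay (human or rat enzyme). Values are the average of at least two independent determinations ±SD.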

[3] = target: T2, Fatty-acid amide hydrolase 1 (Homo sapiens) (UniProt O00519); assay: Irreversible inhibition of His-tagged human FAAH N-terminal transmembrane-deleted truncated form expressed in Escherichia coli assessed as ratio of Kinact to Ki by GDH-coupled FAAH assay; method in brief: as §1
T2 sequence (whole entry): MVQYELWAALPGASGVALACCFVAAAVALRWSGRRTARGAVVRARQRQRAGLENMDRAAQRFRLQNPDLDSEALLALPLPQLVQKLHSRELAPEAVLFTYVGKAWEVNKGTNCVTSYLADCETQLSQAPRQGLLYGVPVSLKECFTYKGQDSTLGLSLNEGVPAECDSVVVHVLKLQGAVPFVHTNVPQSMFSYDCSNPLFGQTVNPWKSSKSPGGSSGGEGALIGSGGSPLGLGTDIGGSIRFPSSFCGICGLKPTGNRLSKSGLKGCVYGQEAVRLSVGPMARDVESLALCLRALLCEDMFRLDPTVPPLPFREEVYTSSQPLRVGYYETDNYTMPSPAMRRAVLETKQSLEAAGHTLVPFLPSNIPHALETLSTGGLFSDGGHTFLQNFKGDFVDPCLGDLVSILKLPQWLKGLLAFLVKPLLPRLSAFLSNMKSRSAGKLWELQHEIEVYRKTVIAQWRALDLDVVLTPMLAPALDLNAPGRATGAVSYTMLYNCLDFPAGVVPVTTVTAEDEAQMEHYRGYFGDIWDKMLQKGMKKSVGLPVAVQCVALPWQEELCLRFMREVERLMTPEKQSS

Cytochrome P450 3A4 [4] = target: T3, Cytochrome P450 3A4 (Homo sapiens, UniProt P08684); assay: Inhibition of CYP3A4 uisng midazolam substrate; assay type: ADME
T3 sequence (P08684 whole entry): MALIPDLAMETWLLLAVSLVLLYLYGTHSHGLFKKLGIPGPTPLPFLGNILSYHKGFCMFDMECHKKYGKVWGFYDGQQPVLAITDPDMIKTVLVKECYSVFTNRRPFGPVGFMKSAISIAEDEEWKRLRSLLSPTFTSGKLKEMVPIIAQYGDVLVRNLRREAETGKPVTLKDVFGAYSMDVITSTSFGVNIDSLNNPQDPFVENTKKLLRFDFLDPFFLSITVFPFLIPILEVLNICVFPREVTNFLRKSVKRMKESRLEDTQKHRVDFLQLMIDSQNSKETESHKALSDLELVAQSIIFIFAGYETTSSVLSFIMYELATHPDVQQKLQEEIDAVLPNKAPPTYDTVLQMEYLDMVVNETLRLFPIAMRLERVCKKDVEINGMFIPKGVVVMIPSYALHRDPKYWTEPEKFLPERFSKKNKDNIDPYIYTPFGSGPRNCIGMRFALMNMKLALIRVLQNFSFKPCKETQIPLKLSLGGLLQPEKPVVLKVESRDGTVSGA
Method in brief: (§2)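 CYP inhibition was tested in human liver microsomes with relevant probe substrates.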

Cytochrome P450 3A4 [5] = target: T3, Cytochrome P450 3A4; assay: Inhibition of CYP3A4 uisng testosterone substrate; assay type: ADME; method in brief: as §2
Cytochrome P450 2D6 = Cytochrome P450 2D6 (Homo sapiens, UniProt P10635); assay: Inhibition of CYP2D6; assay type: ADME; method in brief: as §2
Chain of Cytochrome P450 2D6 (P10635 whole entry): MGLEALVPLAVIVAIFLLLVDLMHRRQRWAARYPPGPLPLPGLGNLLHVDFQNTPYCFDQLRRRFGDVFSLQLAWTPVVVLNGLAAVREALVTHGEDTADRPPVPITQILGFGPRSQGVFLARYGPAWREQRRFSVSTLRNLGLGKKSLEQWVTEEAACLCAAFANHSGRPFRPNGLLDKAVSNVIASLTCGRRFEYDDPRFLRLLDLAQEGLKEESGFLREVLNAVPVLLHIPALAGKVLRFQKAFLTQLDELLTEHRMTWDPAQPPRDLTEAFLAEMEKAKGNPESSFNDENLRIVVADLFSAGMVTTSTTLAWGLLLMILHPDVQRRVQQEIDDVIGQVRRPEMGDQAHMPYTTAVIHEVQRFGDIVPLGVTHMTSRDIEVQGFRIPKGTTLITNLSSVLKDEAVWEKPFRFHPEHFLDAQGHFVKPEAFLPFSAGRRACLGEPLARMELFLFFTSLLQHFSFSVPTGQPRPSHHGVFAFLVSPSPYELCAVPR

Rattus norvegicus [6] = organism: Rattus norvegicus; conditions: Sprague-Dawley, 10 mg/kg

Compound | Ratio [2] | Ratio [3] | other results
O=C(Nc1cccnc1)N1CCC(Cc2cccc(Oc3ccc(C(F)(F)F)cn3)c2)CC1 |  |  | MED (Rattus norvegicus [1]): 3 mg/kg
Cc1cccnc1Oc1cccc(C=C2CCN(C(=O)Nc3cccnn3)CC2)c1 | 256 M⁻¹ s⁻¹ | 2200 M⁻¹ s⁻¹ | 
COc1ccc(NC(=O)N2CCC(=Cc3cccc(Oc4ccc(C(F)(F)F)cn4)c3)CC2)cn1 | 11400 M⁻¹ s⁻¹ | 16000 M⁻¹ s⁻¹ | 
O=C(Nc1cccnc1)N1CCC(Cc2cccc(Oc3ccc(C(F)(F)F)cn3)c2)C1 (stereo not drawn) |  | 88 M⁻¹ s⁻¹ | 
O=C(Nc1cccnn1)N1CCC(=Cc2cccc(Oc3ccccc3)c2)CC1 | 1900 M⁻¹ s⁻¹ | 1530 M⁻¹ s⁻¹ | 
O=C(Nc1noc2ccccc12)N1CCC(=Cc2cccc(Oc3ccc(C(F)(F)F)cn3)c2)CC1 | 30200 M⁻¹ s⁻¹ | 3930 M⁻¹ s⁻¹ | 
O=C(Nc1cccnn1)N1CCC(=Cc2cccc(Oc3ccc(C(F)(F)F)cc3)c2)CC1 | 22900 M⁻¹ s⁻¹ | 18900 M⁻¹ s⁻¹ | 
CCOc1ccc(Oc2cccc(C=C3CCN(C(=O)Nc4cccnn4)CC3)c2)nc1 | 11700 M⁻¹ s⁻¹ | 9230 M⁻¹ s⁻¹ | 
O=C(Nc1cccnn1)N1CCC(=Cc2cccc(Oc3ccc(C4CC4)cn3)c2)CC1 | 46300 M⁻¹ s⁻¹ | 28800 M⁻¹ s⁻¹ | 
Cc1ccc(Oc2cccc(C=C3CCN(C(=O)Nc4cccnn4)CC3)c2)nc1 | 5530 M⁻¹ s⁻¹ | 21500 M⁻¹ s⁻¹ | 
O=C(Nc1ccccn1)N1CCC(=Cc2cccc(Oc3ccc(C(F)(F)F)cn3)c2)CC1 | 563 M⁻¹ s⁻¹ | 6090 M⁻¹ s⁻¹ | 
Cc1noc(NC(=O)N2CCC(=Cc3cccc(Oc4ccc(C(F)(F)F)cn4)c3)CC2)c1C | 54400 M⁻¹ s⁻¹ | 7990 M⁻¹ s⁻¹ | 
O=C(Nc1cnccn1)N1CCC(=Cc2cccc(Oc3ccc(C(F)(F)F)cn3)c2)CC1 | 23700 M⁻¹ s⁻¹ | 42600 M⁻¹ s⁻¹ | IC50 (Cytochrome P450 3A4 [4]): 30 µM; IC50 (Cytochrome P450 3A4 [5]): 23.5 µM; IC50 (Cytochrome P450 2D6): 25.1 µM
Cc1cccc(Oc2cccc(C=C3CCN(C(=O)Nc4cccnn4)CC3)c2)n1 | 586 M⁻¹ s⁻¹ | 1090 M⁻¹ s⁻¹ | 
O=C(Nc1cccnn1)N1CCC(=Cc2cccc(Oc3ccc(C(F)(F)F)nc3)c2)CC1 | 2020 M⁻¹ s⁻¹ | 26600 M⁻¹ s⁻¹ | 
Cc1ccnc(Oc2cccc(C=C3CCN(C(=O)Nc4cccnn4)CC3)c2)c1 |  | 1580 M⁻¹ s⁻¹ | 
COc1ccc2cc([C@H](C)C(=O)O)ccc2c1 |  |  | inhibition (Rattus norvegicus [6]): Active

Now from value to molecule, other results behind:

Ratio [2] | Ratio [3] | Compound | other results
22 M⁻¹ s⁻¹ | 35 M⁻¹ s⁻¹ | O=C(Nc1cccnc1)N1CCC/C(=C/c2cccc(Oc3ccc(C(F)(F)F)cn3)c2)C1 | 
173 M⁻¹ s⁻¹ | 298 M⁻¹ s⁻¹ | O=C(Nc1cccnc1)N1CC(=Cc2cccc(Oc3ccc(C(F)(F)F)cn3)c2)C1 | 
584 M⁻¹ s⁻¹ | 4800 M⁻¹ s⁻¹ | O=C(Nc1ccccc1)N1CCC(=Cc2cccc(Oc3ccc(C(F)(F)F)cn3)c2)CC1 | 
5210 M⁻¹ s⁻¹ | 13100 M⁻¹ s⁻¹ | Cc1ccc(NC(=O)N2CCC(=Cc3cccc(Oc4ccc(C(F)(F)F)cn4)c3)CC2)cn1 | IC50 (Cytochrome P450 3A4 [4]): 11.8 µM; IC50 (Cytochrome P450 3A4 [5]): 3 µM; IC50 (Cytochrome P450 2D6): 1.6 µM
233 M⁻¹ s⁻¹ | 1150 M⁻¹ s⁻¹ | O=C(Nc1cccnc1)N1CCC/C(=C\c2cccc(Oc3ccc(C(F)(F)F)cn3)c2)C1 | 
15100 M⁻¹ s⁻¹ | 21600 M⁻¹ s⁻¹ | O=C(Nc1cccnc1)N1CCC(=Cc2cccc(Oc3ccc(C(F)(F)F)cn3)c2)CC1 | IC50 (Cytochrome P450 3A4 [4]): 4.3 µM; IC50 (Cytochrome P450 3A4 [5]): 0.8 µM; IC50 (Cytochrome P450 2D6): 1.4 µM
 | < 16 M⁻¹ s⁻¹ | O=C(Nc1cccnc1)N1CC/C(=C/c2cccc(Oc3ccc(C(F)(F)F)cn3)c2)C1 | 
 | 144 M⁻¹ s⁻¹ | O=C(Nc1cccnc1)N1CC/C(=C\c2cccc(Oc3ccc(C(F)(F)F)cn3)c2)C1 | 

From ChEMBL document CHEMBL1649098 (ACS Med Chem Lett, 2011)
